The target in series [1] is Histone acetyltransferase p300 (Homo sapiens, UniProt Q09472). The series can be described thus: Inhibition of recombinant histone acetyltransferase p300 (unknown origin) using dH3-H4 tetramer and [3H]-acetyl-CoA assessed as acetate incorporation after 5 mins by liquid scintillation counting in presence of 1 mM DTT.
Series [2] deals with T1, Histone acetyltransferase RTT109 (Saccharomyces cerevisiae (strain ATCC 204508 / S288c) (Baker's yeast)) (UniProt Q07794).
T1 sequence (whole entry): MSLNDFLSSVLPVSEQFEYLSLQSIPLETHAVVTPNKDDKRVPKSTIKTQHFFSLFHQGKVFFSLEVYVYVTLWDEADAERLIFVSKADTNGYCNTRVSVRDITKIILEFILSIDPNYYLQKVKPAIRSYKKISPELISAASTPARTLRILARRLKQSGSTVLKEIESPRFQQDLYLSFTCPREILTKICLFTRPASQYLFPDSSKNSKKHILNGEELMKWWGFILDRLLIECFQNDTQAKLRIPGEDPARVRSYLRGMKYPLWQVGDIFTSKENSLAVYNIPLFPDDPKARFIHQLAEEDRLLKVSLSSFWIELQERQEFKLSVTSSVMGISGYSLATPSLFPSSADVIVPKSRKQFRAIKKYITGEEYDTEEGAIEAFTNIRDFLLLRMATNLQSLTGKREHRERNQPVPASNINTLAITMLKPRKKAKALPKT
Kind of series: Inhibition of Vps75-stimulated recombinant Saccharomyces cerevisiae histone acetyltransferase Rtt109 assessed as H3K27 acetylated product at […] after 45 mins by Slot bolt inhibiton assay.

Series [3] concerns the target T1, Histone acetyltransferase RTT109 (Saccharomyces cerevisiae (strain ATCC 204508 / S288c) (Baker's yeast)). Kind of series: Inhibition of Vps75-stimulated recombinant Saccharomyces cerevisiae histone acetyltransferase Rtt109 assessed as H3K56 acetylated product at […] after 45 mins by Slot bolt inhibiton assay.
Series [4] in a line: Fluorescence quenching in HTS buffer with 20 uM 7-diethylamino-3-(4'-maleimidyl-phenyl)-4-methylcoumarin assessed as fluorescence signal reduction at 10 uM after 10 mins. The class given is physicochemical.
Series [5] is described as follows: Fluorescence quenching in HTS buffer assessed as fluorescence signal reduction at 10 uM after 10 mins. The class given is physicochemical.
Series [6] can be described thus: Fluorescence quenching assessed as fluorescence signal reduction at 10 uM after 10 mins. The class given is physicochemical. A digest of the protocol:
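CPM (20 μM final) and CoA (5 μM final) reacted to completion in assay buffer (stable plateau, usually ~5 min); adduct solution added to wells preplated with compound; shaken 5 min, equilibrated 5 min at room temperature; fluorescence intensity read as percent signal reduction versus DMSO controls. Flagged as quencher at >20% signal reduction at 10 μM final compound.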

Series [7] has as its target T1, Histone acetyltransferase RTT109 (Saccharomyces cerevisiae (strain ATCC 204508 / S288c) (Baker's yeast)). The series can be described thus: Inhibition of Vps75-stimulated recombinant Saccharomyces cerevisiae histone acetyltransferase Rtt109 using [3H]-acetyl-CoA assessed as acetate incorporation […] by liquid scintillation counting in presence of 1 mM DTT.
Series [8] in a line: Fluorescence quenching in HTS buffer with […] CoA assessed as fluorescence signal reduction at 10 uM after 10 mins. It is filed as physicochemical.
The target in series [9] is Histone acetyltransferase GCN5 (Saccharomyces cerevisiae S288c, UniProt Q03330). The series can be described thus: Inhibition of yeast histone acetyltransferase Gcn5-Ada2-Ada3 complex using tetramer and [3H]-acetyl-CoA assessed as acetate incorporation after 30 mins by liquid scintillation counting. The settings on record: read-out: IC50.
Histone acetyltransferase GCN5, sequence (Q03330 whole entry): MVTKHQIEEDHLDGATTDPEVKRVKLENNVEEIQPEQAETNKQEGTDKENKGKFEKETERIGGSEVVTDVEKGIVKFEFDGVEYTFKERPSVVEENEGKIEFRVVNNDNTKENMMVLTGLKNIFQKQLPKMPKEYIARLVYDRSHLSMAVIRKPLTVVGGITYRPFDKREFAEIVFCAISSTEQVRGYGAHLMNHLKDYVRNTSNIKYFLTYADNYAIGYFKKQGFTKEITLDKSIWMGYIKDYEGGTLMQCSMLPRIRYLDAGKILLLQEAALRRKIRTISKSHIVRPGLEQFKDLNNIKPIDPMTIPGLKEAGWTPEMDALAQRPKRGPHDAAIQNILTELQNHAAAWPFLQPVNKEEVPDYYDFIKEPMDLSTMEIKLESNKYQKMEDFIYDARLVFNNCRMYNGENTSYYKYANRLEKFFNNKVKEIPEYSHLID
The target in series [10] is Histone acetyltransferase GCN5 (Saccharomyces cerevisiae S288c) (UniProt Q03330). Kind of series: Inhibition of yeast histone acetyltransferase Gcn5-Ada2-Ada3 complex using tetramer and [3H]-acetyl-CoA assessed as acetate incorporation […] by liquid scintillation counting in presence of 1 mM DTT.
Histone acetyltransferase GCN5 (Saccharomyces cerevisiae S288c), sequence (Q03330 whole entry): as above
For series [11], the target named is T2, Histone acetyltransferase RTT109 (Saccharomyces cerevisiae (strain ATCC 204508 / S288c) (Baker's yeast), UniProt Q07794).
T2 sequence (Q07794 whole entry): T1 sequence (whole entry)
Kind of series: Inhibition of Vps75-stimulated recombinant Saccharomyces cerevisiae histone acetyltransferase Rtt109 using Asf1-dH3-H4 as substrate assessed as coenzyme A production after 45 mins by CPM based HTS assay. The settings on record: read-out: IC50. In a few lines: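 Recombinant Rtt109–Vps75 at 50 nM, with Asf1–dH3–H4 as substrate and acetyl-CoA as acetyl donor. Buffer contained freshly prepared 0.01% Triton X-100. The CoA product was detected by fluorescence of its CPM adduct. Plates had Z′ ≥0.5. IC50 came from a four-parameter variable-slope fit.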

Experimental findings from ChEMBL document CHEMBL3414544, “PAINS in the assay: chemical mechanisms of assay interference and promiscuous enzymatic inhibition observed during a sulfhydryl-scavenging HTS” (J Med Chem, 2015) are described below.

Calls of active or inactive are those of the source.

Histone acetyltransferase p300, sequence (Q09472 whole entry): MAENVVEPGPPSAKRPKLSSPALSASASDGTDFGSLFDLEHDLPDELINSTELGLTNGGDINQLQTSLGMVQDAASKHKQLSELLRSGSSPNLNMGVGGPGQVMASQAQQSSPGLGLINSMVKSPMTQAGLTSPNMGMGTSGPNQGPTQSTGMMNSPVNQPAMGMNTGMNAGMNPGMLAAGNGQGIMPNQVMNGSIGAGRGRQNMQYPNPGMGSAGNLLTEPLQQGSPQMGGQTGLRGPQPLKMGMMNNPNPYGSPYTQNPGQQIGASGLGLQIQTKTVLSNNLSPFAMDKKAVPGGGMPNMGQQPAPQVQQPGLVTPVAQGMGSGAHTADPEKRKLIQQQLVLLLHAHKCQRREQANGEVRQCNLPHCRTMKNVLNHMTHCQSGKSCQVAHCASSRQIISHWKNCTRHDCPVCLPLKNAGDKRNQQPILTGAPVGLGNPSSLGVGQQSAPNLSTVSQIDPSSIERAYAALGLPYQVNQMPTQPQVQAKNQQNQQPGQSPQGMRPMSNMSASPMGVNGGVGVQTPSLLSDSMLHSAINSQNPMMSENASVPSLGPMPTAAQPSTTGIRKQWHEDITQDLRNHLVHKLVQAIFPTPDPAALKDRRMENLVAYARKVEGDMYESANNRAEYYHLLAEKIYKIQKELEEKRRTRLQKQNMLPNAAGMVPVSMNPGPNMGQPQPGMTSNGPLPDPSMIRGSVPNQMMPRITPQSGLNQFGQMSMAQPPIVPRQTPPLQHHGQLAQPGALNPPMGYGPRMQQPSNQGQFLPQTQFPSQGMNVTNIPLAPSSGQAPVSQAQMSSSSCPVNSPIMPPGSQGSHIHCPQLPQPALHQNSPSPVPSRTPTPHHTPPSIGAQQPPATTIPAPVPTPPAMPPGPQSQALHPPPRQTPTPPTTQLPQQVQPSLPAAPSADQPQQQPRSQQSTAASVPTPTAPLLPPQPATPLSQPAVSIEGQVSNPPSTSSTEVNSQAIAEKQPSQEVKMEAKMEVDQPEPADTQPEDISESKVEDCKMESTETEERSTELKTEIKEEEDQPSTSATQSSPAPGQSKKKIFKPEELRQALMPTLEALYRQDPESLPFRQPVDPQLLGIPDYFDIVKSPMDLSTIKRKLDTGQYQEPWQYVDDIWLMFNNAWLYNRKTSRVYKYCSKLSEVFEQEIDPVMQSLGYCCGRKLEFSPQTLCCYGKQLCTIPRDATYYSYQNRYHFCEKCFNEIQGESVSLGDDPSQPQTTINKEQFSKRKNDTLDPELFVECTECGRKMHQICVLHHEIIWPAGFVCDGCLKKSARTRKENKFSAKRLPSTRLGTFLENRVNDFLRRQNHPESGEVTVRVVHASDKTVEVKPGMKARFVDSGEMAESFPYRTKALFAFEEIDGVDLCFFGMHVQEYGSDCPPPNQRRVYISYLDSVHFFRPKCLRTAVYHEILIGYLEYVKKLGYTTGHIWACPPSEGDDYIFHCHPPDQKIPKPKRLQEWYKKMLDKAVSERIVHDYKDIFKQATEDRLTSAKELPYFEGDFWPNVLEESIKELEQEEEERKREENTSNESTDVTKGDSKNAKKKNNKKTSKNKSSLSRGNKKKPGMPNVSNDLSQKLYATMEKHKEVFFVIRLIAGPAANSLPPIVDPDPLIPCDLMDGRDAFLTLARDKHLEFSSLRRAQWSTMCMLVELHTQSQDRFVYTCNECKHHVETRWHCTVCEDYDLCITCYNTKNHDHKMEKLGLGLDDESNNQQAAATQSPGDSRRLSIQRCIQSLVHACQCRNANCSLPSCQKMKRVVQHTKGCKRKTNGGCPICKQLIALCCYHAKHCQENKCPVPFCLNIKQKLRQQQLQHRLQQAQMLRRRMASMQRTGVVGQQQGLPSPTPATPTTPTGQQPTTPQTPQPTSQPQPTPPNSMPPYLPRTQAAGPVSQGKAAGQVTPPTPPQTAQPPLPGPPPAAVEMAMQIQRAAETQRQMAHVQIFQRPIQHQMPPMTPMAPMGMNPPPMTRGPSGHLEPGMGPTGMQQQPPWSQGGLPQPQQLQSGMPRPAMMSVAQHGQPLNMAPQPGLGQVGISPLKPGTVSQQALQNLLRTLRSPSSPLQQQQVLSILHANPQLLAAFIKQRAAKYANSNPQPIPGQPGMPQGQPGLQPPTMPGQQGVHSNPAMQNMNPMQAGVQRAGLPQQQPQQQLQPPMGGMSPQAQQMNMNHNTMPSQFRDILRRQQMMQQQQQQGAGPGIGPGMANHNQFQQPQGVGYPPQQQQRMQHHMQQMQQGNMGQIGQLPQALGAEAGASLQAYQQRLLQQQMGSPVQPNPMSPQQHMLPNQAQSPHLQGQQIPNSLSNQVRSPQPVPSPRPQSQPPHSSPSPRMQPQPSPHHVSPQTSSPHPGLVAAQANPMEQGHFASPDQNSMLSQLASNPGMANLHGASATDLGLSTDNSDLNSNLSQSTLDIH

As a reminder, the IC50 is the concentration that inhibits the measured activity by half. Consider `O=S1(=O)C=C(Sc2nnnn2-c2ccccc2)c2ccccc21`, for which the outcome in series [1], in [2], in series [3], in series [7] and in series [10] was Active. The Activity entry in [4], in [5], in series [6] and in [8] was “Not Active” each time. For the same molecule, the IC50 in series [9] stood at 20 µM.
As for `[O-][Cl+3]([O-])([O-])[O-].c1ccc(-c2nc(N(c3ccccc3)c3ccccc3)s[n+]2-c2ccccc2)cc1`, the result in [2] and in [3] was Active. Further, the Activity result in series [4], in series [5], in [6] and in series [8] was “Not Active” in each case. Besides, the 50% inhibitory concentration (IC50) in series [11] stood at 3.5 µM.
Turning to `O=[N+]([O-])c1cccc(S(=O)(=O)Nc2cc(Br)c(O)c3ccccc23)c1`, the result in [2] and in series [3] was Active. The Activity result in series [4], in series [5], in [6] and in [8] was “Not Active” in each case. The concentration for half-maximal inhibition (IC50) in series [11] is 5.4 µM.
`COc1ccc(N2C(=O)C=CC2=O)cc1`: the outcome in series [2] and in series [3] was Active. The Activity result in [4], in [5], in series [6] and in series [8] was “Not Active” each time. Moreover, the half-maximal inhibitory concentration (IC50) in series [11] was determined as 9.2 µM.
As to `O=C(O)CSc1cc(Cl)c2nonc2c1[N+](=O)[O-]`, the result in series [2] and in series [3] was Active. The Activity entry in series [4], in series [5], in [6] and in [8] was “Not Active” each time. For the same molecule, in [11], the IC50 amounted to 17 µM.
In the case of `O=[N+]([O-])c1ccc2nonc2c1Sc1nc2ccccc2[nH]1`, the result in series [2] and in series [3] was Active. Also, the Activity entry in [4], in series [5], in [6] and in series [8] was “Not Active” in each case. The IC50 in series [11] is 3.4 µM.
Turning to `O=S(=O)(Nc1cc(Sc2cccc3cccnc23)c(O)c2ccccc12)c1ccccc1`, the result in [2] and in [3] was Active. Moreover, the Activity entry in series [4], in series [5], in [6] and in series [8] was “Not Active” each time. Also, the IC50 in [11] amounted to 2.4 µM.
For the molecule `O=[N+]([O-])c1c(Sc2ncnc3[nH]cnc23)cc(Cl)c2nsnc12`, the outcome in series [2] and in series [3] was Active. The Activity result in series [4], in series [5], in [6] and in series [8] was “Not Active” throughout. Further, the IC50 in series [11] was found to be 2.2 µM.
In the case of `O=S(=O)(C[n+]1sc(N(c2ccccc2)c2ccccc2)nc1-c1ccccc1)c1ccccc1.[Br-]`, the outcome in series [2] and in [3] was inactive. The Activity entry in series [4], in [5], in [6] and in [8] was “Not Active” each time. For the same molecule, the IC50 in series [11] was 50 µM.
Turning to `Cn1c(CN2CCOCC2)nnc1Sc1ccc([N+](=O)[O-])c2nonc12`, the outcome in series [2] and in [3] was Active. The Activity result in series [4], in series [5], in [6] and in series [8] was “Not Active” each time. In addition, the IC50 in series [11] came to 1.8 µM.
As to `O=C1C=CC(=O)N1c1cccc(F)c1`, the result in series [2] and in series [3] was Active. In addition, the Activity entry in series [4], in [5], in series [6] and in [8] was “Not Active” each time. Further, the IC50 in series [11] was 6.1 µM.
`Cc1ccc(N2C(=O)CC(Sc3nnc(-c4ccccc4O)o3)C2=O)cc1` (centres undefined): the outcome in series [2] and in series [3] was Active. The Activity entry in series [4], in series [5], in series [6] and in series [8] was “Not Active” each time. In addition, the half-maximal inhibitory concentration (IC50) in [11] was 50 µM.
Consider `O=[N+]([O-])c1ccccc1-c1nnc(SC2=CS(=O)(=O)c3ccccc32)o1`, for which the result in [2] and in series [3] was Active. For the same molecule, the Activity entry in series [4], in series [5], in series [6] and in series [8] was “Not Active” in each case. Also, the half-inhibitory concentration (IC50) in [11] is 5.7 µM.
On to `Cc1ccc(S(=O)(=O)Nc2cc(Sc3nnnn3-c3ccccc3)c(O)c3ccccc23)cc1`, for which the result in [2] and in [3] was Active. The Activity entry in series [4], in series [5], in [6] and in [8] was “Not Active” each time. Further, the half-maximal inhibitory concentration (IC50) in series [11] was found to be 8.6 µM.
Regarding `O=S(=O)(C[n+]1sc(Nc2ccccc2)nc1-c1ccccc1)c1ccc2ccccc2c1.[Br-]`, the outcome in series [2] and in series [3] was inactive. The Activity result in series [4], in series [5], in [6] and in series [8] was “Not Active” each time. Further, the IC50 in series [11] was found to be 28 µM.
For the molecule `COc1ccc(Nc2nc(-c3ccc(OC)cc3)[n+](CS(=O)(=O)c3ccc(C)cc3)s2)cc1.O=S(=O)([O-])O`, the result in [2] and in series [3] was Active. Besides, the Activity entry in series [4], in series [5], in [6] and in series [8] was “Not Active” throughout. Further, the IC50 in series [11] was found to be 2.7 µM.
As for `CC(C)c1ccc(S(=O)(=O)Nc2ccc(O)c(Sc3nc[nH]n3)c2)cc1`, the outcome in series [2] and in series [3] was inactive. The Activity entry in series [4], in series [5], in series [6] and in [8] was “Not Active” throughout. Also, in series [11], the half-inhibitory concentration (IC50) worked out at 200 µM.
In the case of `O=C1CC(Sc2nc[nH]n2)C(=O)N1c1ccccc1` (centres undefined), the result in [2] and in series [3] was Active. In addition, the Activity entry in series [4], in series [5], in series [6] and in series [8] was “Not Active” in each case. In addition, in series [11], the half-inhibitory concentration (IC50) is 15 µM.
